{"data": "Measured values pooled from the literature", "note": "Each line is one published result; the experiments were not run side by side."}
{"Compound": "CN(C)[C@@H]1C(O)=C(C(N)=O)C(=O)[C@@]2(O)C(O)=C3C(=O)c4c(O)c(-c5ccccc5)nc(Cl)c4C[C@H]3C[C@@H]12.Cl", "target or system": "Enterobacter cloacae", "test": "microbial growth, broth dilution", "test system": "ATCC13047", "quantity": "MIC", "value": "> 32 mg/L"}
{"Compound": "CC1(C)S[C@@H]2[C@H](NC(=O)[C@H](N)c3ccccc3)C(=O)N2[C@H]1C(=O)O", "target or system": "Enterococcus gallinarum", "test": "microbial growth, broth dilution", "test system": "GALLINARUM", "quantity": "MIC", "value": "8 mg/L"}
{"Compound": "CC(=O)O[C@H]1C(=O)[C@@]2(C)[C@H]([C@H](OC(=O)c3ccccc3)[C@]3(O)C[C@H](OC(=O)[C@H](O)[C@@H](NC(=O)c4ccccc4)c4ccccc4)C(C)=C1C3(C)C)[C@]1(OC(C)=O)CO[C@@H]1C[C@@H]2O", "target or system": "human Rhabdomyosarcoma cell", "test": "cell growth or viability, MTT", "setting": "48 h", "quantity": "IC50", "value": "6.13 µM"}
{"Compound": "C/C=C(\\C)c1cc(O)c(C)c(OC(=O)c2c(C)cc(O)c(Cl)c2O)c1", "target or system": "Enterococcus gallinarum", "test": "microbial growth, broth dilution", "test system": "GALLINARUM", "quantity": "MIC", "value": "8 mg/L"}
{"Compound": "C=CCn1c(-c2ccc([N+](=O)[O-])cc2)nc2ccccc21", "target or system": "human Rhabdomyosarcoma cell", "test": "cell growth or viability, MTT", "quantity": "IC50", "value": "32.6 µM"}
{"Compound": "CC(C)CCNc1nc(Cl)c2c(c1O)C(=O)C1=C(O)[C@]3(O)C(=O)C(C(N)=O)=C(O)[C@@H](N(C)C)[C@@H]3C[C@@H]1C2.Cl.Cl.Cl", "target or system": "Enterobacter cloacae", "test": "microbial growth, broth dilution", "test system": "ATCC13047", "quantity": "MIC", "value": "> 32 mg/L"}
{"Compound": "Cc1ccc2nc(-c3ccc(Cl)cc3)[nH]c2c1", "target or system": "human Rhabdomyosarcoma cell", "test": "cell growth or viability, MTT", "setting": "48 h", "quantity": "IC50", "value": "48.3 µM"}
{"Compound": "C[C@@H](Oc1cc(-c2cnn(C3CCNCC3)c2)cnc1N)c1c(Cl)ccc(F)c1Cl", "target or system": "NCI-H3122", "test": "cell growth or viability, MTT", "setting": "1 µg/mL, 72 h", "quantity": "inhibition", "value": "77.5%"}
{"Compound": "O=[N+]([O-])c1ccc(-c2nc3ccccc3n2Cc2ccccc2)cc1", "target or system": "human Rhabdomyosarcoma cell", "test": "cell growth or viability, MTT", "quantity": "IC50", "value": "7.44 µM"}
{"Compound": "CC(C)Oc1c(NC(=O)c2ccc(NC(=O)[C@H](CC(N)=O)NC(=O)c3ccc(NC(=O)c4ccc(C#N)cn4)cc3)cc2)ccc(C(=O)Nc2ccc(C(=O)O)cc2)c1O", "target or system": "Serratia marcescens", "test": "microbial growth", "test system": "DSM30121", "quantity": "MIC", "value": "> 64 mg/L"}
{"Compound": "CCCc1nc(N(C)C)c2c(c1O)C(=O)C1=C(O)[C@]3(O)C(=O)C(C(N)=O)=C(O)[C@@H](N(C)C)[C@@H]3C[C@@H]1C2.Cl.Cl", "target or system": "Enterobacter cloacae", "test": "microbial growth, broth dilution", "test system": "ATCC13047", "quantity": "MIC", "value": "> 32 mg/L"}
{"Compound": "Cc1cc(Nc2ncc(Cl)c(Nc3ccccc3S(=O)(=O)C(C)C)n2)c(OC(C)C)cc1C1CCNCC1", "target or system": "NCI-H3122", "test": "cell growth or viability, MTT", "setting": "2 µg/mL, 72 h", "quantity": "inhibition", "value": "90.7%"}
